The source of these data is ChEMBL document CHEMBL1124197, “3-[1-(2-Benzoxazolyl)hydrazino]propanenitrile derivatives: inhibitors of immune complex induced inflammation” (1988).

Structures are written as SMILES. The source made the active and inactive calls. The calls are words filed in the database; no cut-off is given here.

The test system of test [1] is Rattus norvegicus. Description: Inhibition of pleural reverse passive Arthus reactions (RPAR) in rat (exudate volume); No significant inhibition at 56 umol/kg (Inactive). Type of test: functional, organism-based. Put shortly:
(§1)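 Fasted male rats were given BSA intravenously, then about 1 h later rabbit anti-BSA intrapleurally. Oral dosing was 30 min before the challenge. After 4 h the rats were killed and pleural exudate fluid volume and white blood cell accumulation were determined. ED50 with 95% confidence limits came from least-squares regression.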

The subject of test [2] is Rattus norvegicus. Description: Effect in rat pleural Carrageenan test (exudate white blood cells (WBC)); No significant effect at 28 umol/kg (Not active). Type of test: functional, organism-based.
Test [3] has as its system Rattus norvegicus. Put plainly: Inhibition of pleural reverse passive Arthus reactions (exudate white blood cells (WBC)); No significant inhibition at 56 umol/kg (Inactive). Type of test: functional, organism-based. Put shortly:
as §1

The subject of test [4] is Rattus norvegicus. Put plainly: Effective dose of compound for 40% inhibition of rat dermal reverse passive Arthus reaction (RPAR) on peroral administration; No significant inhibition at 56 umol/kg (Inactive). Type of test: functional, organism-based. An outline of the steps:
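Fasted male rats received BSA intravenously and about 1 h later a challenge of rabbit anti-BSA given intradermally. Compound was dosed orally 30 min before the challenge. Rats were killed 4 h later and dermal lesion size was measured. ED40 with 95% confidence limits came from least-squares regression.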

The species entered for test [5] is Rattus norvegicus. Description: Effect in rat pleural Carrageenan test (exudate volume). Type of test: functional.

For `COc1ccc2c(c1)c(CC(=O)O)c(C)n2C(=O)c1ccc(Cl)cc1` [INDOMETHACIN], the ED50 entry in test [1], in test [2] and in test [3] was “inactive” throughout. The ED40 entry in test [4] is “inactive”. In addition, in test [5], the 50% effect level (ED50) was put at a dose of 1.1 µmol/kg.
